# Laboratory results: ChEMBL document CHEMBL1275323, “Synthesis and biological evaluation of 2-phenylthiazole-4-carboxamide derivatives as anticancer agents” (Eur J Med Chem, 2010)
# What was measured:
# Type in all cases: functional, cell-based
# Caco-2 = assay: Cytotoxicity against human Caco-2 cells after 48 hrs by MTT assay; settings: Caco-2, 48 h
# In short: (§1)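 Cells seeded at 8000–10,000 viable cells/well and left 48 h to attach, then exposed to a range of compound concentrations for a further 48–96 h, depending on the cell line's cycle. After a PBS wash, MTT was added and the formazan was dissolved in DMSO. Absorbance was read at 550 nm against 690 nm reference. IC50 was obtained by linear regression from two independent experiments in triplicate (mean ± SD). Methotrexate served as reference.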
# T47D = assay: Cytotoxicity against human T47D cells after 48 hrs by MTT assay; in short: as §1
# HT-29 = assay: Cytotoxicity against human HT-29 cells after 48 hrs by MTT assay; settings: HT-29, 48 h; in short: as §1
Compound,IC50 (Caco-2) [µg/mL],IC50 (T47D) [µg/mL],IC50 (HT-29) [µg/mL]
O=C(Cc1ccccc1Cl)NCc1ccc(-c2nc(C(=O)N3CCCCC3)cs2)cc1,12.8,24.3,26.8
O=C(Cc1cccc(Cl)c1)NCc1ccc(-c2nc(C(=O)N3CCCCC3)cs2)cc1,155,37.6,64.3
O=C(Cc1ccc(Cl)cc1)NCc1ccc(-c2nc(C(=O)N3CCCCC3)cs2)cc1,89.9,11.8,5.37
O=C(Cc1ccccc1F)NCc1ccc(-c2nc(C(=O)N3CCCCC3)cs2)cc1,18.1,18.8,> 1000
O=C(Cc1cccc(F)c1)NCc1ccc(-c2nc(C(=O)N3CCCCC3)cs2)cc1,4.32,2.02,9.84
O=C(Cc1ccc(F)cc1)NCc1ccc(-c2nc(C(=O)N3CCCCC3)cs2)cc1,114,14.2,52
O=C(Cc1ccc(Br)cc1)NCc1ccc(-c2nc(C(=O)N3CCCCC3)cs2)cc1,52,29.5,45.3
COc1ccccc1CC(=O)NCc1ccc(-c2nc(C(=O)N3CCCCC3)cs2)cc1,28.1,6.83,4.46
COc1cccc(CC(=O)NCc2ccc(-c3nc(C(=O)N4CCCCC4)cs3)cc2)c1,41.1,40.3,447
COc1ccc(CC(=O)NCc2ccc(-c3nc(C(=O)N4CCCCC4)cs3)cc2)cc1,1.88,21.6,> 1000
CN(Cc1cnc2nc(N)nc(N)c2n1)c1ccc(C(=O)N[C@@H](CCC(=O)O)C(=O)O)cc1 [METHOTREXATE],0.32,0.16,0.23
